Experimental data from BindingDB's records for doi:10.1021/acs.jmedchem.0c01922 (University of Toronto Mississauga, 2021).
pIC50: −log10 of the molar value.

Target: T1, Histone deacetylase 11 (Homo sapiens, UniProt Q96DB2)
T1 sequence (Q96DB2 whole entry): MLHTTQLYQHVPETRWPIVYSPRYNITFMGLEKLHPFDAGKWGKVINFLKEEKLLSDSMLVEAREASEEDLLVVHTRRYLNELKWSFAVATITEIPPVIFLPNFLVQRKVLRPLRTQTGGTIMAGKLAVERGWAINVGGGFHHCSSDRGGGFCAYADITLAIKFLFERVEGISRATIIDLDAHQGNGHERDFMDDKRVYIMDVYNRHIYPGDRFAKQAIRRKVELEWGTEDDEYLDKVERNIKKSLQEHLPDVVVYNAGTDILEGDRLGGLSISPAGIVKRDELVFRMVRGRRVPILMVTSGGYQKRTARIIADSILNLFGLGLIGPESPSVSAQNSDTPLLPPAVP
Assay: Inhibition of full length human HDAC11 using FAM-labeled acetylated peptide as substrate by electrophoretic mobility shift assay
In short: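 Full-length human HDAC isoform enzymatic assay by electrophoretic mobility shift, using a FAM-labelled acetylated peptide substrate. […] Values are the mean of duplicate experiments with 95% confidence intervals.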

Structure (SMILES): O=C(NO)c1ccc(CN(Cc2cccnc2)S(=O)(=O)c2cc(F)c(F)c(F)c2F)cc1
- pIC50: < 6.00
